Data published in ChEMBL document CHEMBL1136227, “Regulation of gene expression by synthetic dimerizers with novel specificity” (Bioorg Med Chem Lett, 2003).

Assays:
[1] = target: Peptidyl-prolyl cis-trans isomerase FKBP1A (Homo sapiens, UniProt P62942, F36V); test: Inhibition of binding to Phe36Val (F36V) mutant of FK506 binding protein 12
Outline: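 Fluorescence polarization competition assay with F36V-FKBP12, testing monomeric FKBP ligands. IC50 = monomer concentration reducing probe binding by 50%.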

[2] = system: HT-1080; test: (§1) Compound was induced transcription stably transfected with constructs encoding separate DNA-binding domain and activation domain proteins in HT1080 human fibrosarcoma cells; format: functional, cell-based
Outline: (§2)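 HT1080 human fibrosarcoma cells, transiently or stably transfected with separate DNA-binding domain and activation domain fusions, each carrying three tandem F36V-FKBP copies, plus a SEAP reporter responsive to the reconstituted factor. Dimerizer titrated; secreted SEAP measured. EC50 = dimerizer concentration giving 50% of peak SEAP expression; peak level also expressed relative to a reference dimerizer.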

[3] = system: HT-1080; test: as §1; format: functional; outline: as §2
[4] = system: HT-1080; test: (§3) Compound was induced transcription in transiently transfected with constructs encoding separate DNA-binding domain and activation domain proteins in HT1080 human fibrosarcoma cells; format: functional; outline: as §2
[5] = system: HT-1080; test: as §3; format: functional, cell-based; outline: as §2
[6] = system: HT-1080; test: Compound was induced transcription stably transfected with constructs encoding separate DNA-binding domain and activation domain proteins in HT1080 human fibrosarcoma cells; No induction; format: functional, cell-based; outline: as §2
[7] = system: HT-1080; test: Compound was induced transcription stably transfected with constructs encoding separate DNA-binding domain and activation domain proteins in HT1080 human fibrosarcoma cells;No induction; format: functional, cell-based; outline: as §2

Chain of Peptidyl-prolyl cis-trans isomerase FKBP1A (P62942 2-108 F37V limits assumed): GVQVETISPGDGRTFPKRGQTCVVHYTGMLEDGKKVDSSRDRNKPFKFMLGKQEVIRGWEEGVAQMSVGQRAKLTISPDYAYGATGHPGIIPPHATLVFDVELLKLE

SMILES	IC50 [1] [µM]	EC50 [5] [µM]	Expression [4] [%]	further results
COc1ccc(CC[C@@H](OC(=O)[C@@H]2CCCCN2C(=O)[C@@H](C)c2cc(OC)c(OC)c(OC)c2)c2cccc(OCC(=O)O)c2)cc1OC	0.0082			
CCC(CC)NC(=O)N1CCCC[C@H]1C(=O)O[C@H](CCc1ccc(OC)c(OC)c1)c1cccc(OCC(=O)O)c1	0.064			
CC[C@H](C(=O)N1CCCC[C@H]1C(=O)O[C@H](CCc1cccnc1)c1cccc(OCC(=O)O)c1)c1cc(OC)c(OC)c(OC)c1	0.015			
CC[C@H](C(=O)N1CCCC[C@H]1C(=O)O[C@H](CCc1ccccc1)c1cccc(OCC(=O)O)c1)c1cc(OC)c(OC)c(OC)c1	0.0055			
CCC(C)(C)C(=O)C(=O)N1CCCC[C@H]1C(=O)O[C@H](CCc1ccc(OC)c(OC)c1)c1cccc(OCC(=O)O)c1	0.044			
CC[C@H](C(=O)N1CCCC[C@H]1C(=O)O[C@H](CCc1ccc(OC)c(OC)c1)c1cccc(OCC(=O)O)c1)c1ccc2c(c1)OCO2	0.026			
CO[C@H]1C[C@@H](C)C/C(C)=C/[C@@H](C/C=C/CC2/C=C(\C)C[C@H](C)C[C@H](OC)[C@H]3O[C@@](O)(C(=O)C(=O)N4CCCCC4C(=O)O[C@H](/C(C)=C/[C@@H]4CC[C@@H](O)[C@H](OC)C4)[C@H](C)[C@@H](O)CC2=O)[C@H](C)C[C@H]3OC)C(=O)C[C@H](O)[C@@H](C)[C@@H](/C(C)=C/[C@@H]2CC[C@@H](O)[C@H](OC)C2)OC(=O)C2CCCCN2C(=O)C(=O)C2O[C@H]1[C@H](OC)C[C@H]2C (some centres undefined)		0.189	39	EC50 [6]: No induction
CC[C@@H]1/C=C(\C)C[C@H](C)C[C@H](OC)[C@H]2OC(C(=O)C(=O)N3CCCCC3C(=O)O[C@H](/C(C)=C/[C@@H]3CC[C@@H](O)[C@H](OC)C3)[C@H](C)[C@@H](O)CC1=O)[C@H](C)C[C@H]2OC (some centres undefined)	0.012			
CC[C@H](C(=O)N1CCCC[C@H]1C(=O)O[C@H](CCc1ccc(OC)c(OC)c1)c1cccc(OCC(=O)O)c1)c1cc(OC)c(OC)c(OC)c1 (stereo in doubt; form 1)	0.0082			
CC[C@H](C(=O)N1CCCC[C@H]1C(=O)O[C@H](CCc1ccc(OC)c(OC)c1)c1cccc(OCC(=O)NCCNC(=O)COc2cccc([C@@H](CCc3ccc(OC)c(OC)c3)OC(=O)[C@@H]3CCCCN3C(=O)[C@@H](CC)c3cc(OC)c(OC)c(OC)c3)c2)c1)c1cc(OC)c(OC)c(OC)c1 (stereo in doubt; form 2) [RIMIDUCID]			79	EC50 [6]: No induction

More lines, main results first:

IC50 [1] [µM]	EC50 [5] [µM]	SMILES	Expression [4] [%]	further results
	0.011	CCC(CC)NC(=O)N1CCCC[C@H]1C(=O)O[C@H](CCc1ccc(OC)c(OC)c1)c1cccc(OCC(=O)NCCNC(=O)COc2cccc([C@@H](CCc3ccc(OC)c(OC)c3)OC(=O)[C@@H]3CCCCN3C(=O)NC(CC)CC)c2)c1	138	EC50 [2]: 0.019 µM; Expression [3]: 106%
	0.082	CC[C@H](C(=O)N1CCCC[C@H]1C(=O)O[C@H](CCc1cccnc1)c1cccc(OCC(=O)NCCNC(=O)COc2cccc([C@@H](CCc3cccnc3)OC(=O)[C@@H]3CCCCN3C(=O)[C@@H](CC)c3cc(OC)c(OC)c(OC)c3)c2)c1)c1cc(OC)c(OC)c(OC)c1	29	EC50 [6]: No induction
	0.004	CC[C@H](C(=O)N1CCCC[C@H]1C(=O)O[C@H](CCc1ccc(OC)c(OC)c1)c1cccc(OCC(=O)NCCNC(=O)COc2cccc([C@@H](CCc3ccc(OC)c(OC)c3)OC(=O)[C@@H]3CCCCN3C(=O)[C@@H](CC)c3ccccc3)c2)c1)c1ccccc1	100	EC50 [2]: 0.008 µM; Expression [3]: 100%
	0.006	CC[C@H](C(=O)N1CCCC[C@H]1C(=O)O[C@H](CCc1ccc(OC)c(OC)c1)c1cccc(OCC(=O)NCCNC(=O)COc2cccc([C@@H](CCc3ccc(OC)c(OC)c3)OC(=O)[C@@H]3CCCCN3C(=O)[C@@H](CC)c3ccc4c(c3)OCO4)c2)c1)c1ccc2c(c1)OCO2	105	EC50 [2]: 0.009 µM; Expression [3]: 53%
	0.004	COc1ccc(CC[C@@H](OC(=O)[C@@H]2CCCCN2C(=O)[C@@H](C)c2cc(OC)c(OC)c(OC)c2)c2cccc(OCC(=O)NCCNC(=O)COc3cccc([C@@H](CCc4ccc(OC)c(OC)c4)OC(=O)[C@@H]4CCCCN4C(=O)[C@@H](C)c4cc(OC)c(OC)c(OC)c4)c3)c2)cc1OC	89	EC50 [7]: No induction
	0.177	CCC(C)(C)C(=O)C(=O)N1CCCC[C@H]1C(=O)O[C@H](CCc1ccc(OC)c(OC)c1)c1cccc(OCC(=O)NCCNC(=O)COc2cccc([C@@H](CCc3ccc(OC)c(OC)c3)OC(=O)[C@@H]3CCCCN3C(=O)C(=O)C(C)(C)CC)c2)c1	149	EC50 [2]: 0.294 µM; Expression [3]: 17%
	0.02	COc1ccc(CC[C@@H](OC(=O)[C@@H]2CCCCN2C(=O)Cc2ccccc2)c2cccc(OCC(=O)NCCNC(=O)COc3cccc([C@@H](CCc4ccc(OC)c(OC)c4)OC(=O)[C@@H]4CCCCN4C(=O)Cc4ccccc4)c3)c2)cc1OC	150	EC50 [2]: 0.01 µM; Expression [3]: 7%
	0.057	CC[C@H](C(=O)N1CCCC[C@H]1C(=O)O[C@H](CCc1ccccc1)c1cccc(OCC(=O)NCCNC(=O)COc2cccc([C@@H](CCc3ccccc3)OC(=O)[C@@H]3CCCCN3C(=O)[C@@H](CC)c3cc(OC)c(OC)c(OC)c3)c2)c1)c1cc(OC)c(OC)c(OC)c1	97	EC50 [6]: No induction
	0.003	CC[C@H](C(=O)N1CCCC[C@H]1C(=O)O[C@H](CCc1ccc(OC)c(OC)c1)c1cccc(OCC(=O)NCCNC(=O)COc2cccc([C@@H](CCc3ccc(OC)c(OC)c3)OC(=O)[C@@H]3CCCCN3C(=O)[C@@H](CC)c3cc(OC)c(OC)c(OC)c3)c2)c1)c1cc(OC)c(OC)c(OC)c1 (stereo in doubt; form 1) [RIMIDUCID]		
0.0082		CC[C@H](C(=O)N1CCCC[C@H]1C(=O)O[C@H](CCc1ccc(OC)c(OC)c1)c1cccc(OCC(=O)O)c1)c1cc(OC)c(OC)c(OC)c1 (stereo in doubt; form 2)		
